Screens as filed in PubChem BioAssay.
IMP-1 inh = IMP-1 metallo-beta-lactamase inhibitors, primary screen, biochemical, epi-absorbance readout, Pseudomonas aeruginosa enzyme | metallo-beta-lactamase IMP-1 (Pseudomonas aeruginosa) | purified IMP-1, nitrocefin hydrolysis, epi-absorbance fluorescence | inhibition, % at 5.6 µM | 290,000 compounds, 0.45% hits;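 active = inhibition above the mean plus 3 SD of all compounds in the same screening run, cut at about 4.5% in these data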
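System: Purified IMP-1 | Read-out basis: Percent enzyme inhibition | Controls: IMP-1 with DMSO as 0%, enzyme-free DMSO as 100% | Replicates: One well per compound | Doses: 5.6 µM nominal single concentration | Detection: Epi-absorbance fluorescence, 480 nm excitation, 530 nm emission | Incubation: 25 °C, 15 min preincubation, 25 min reaction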
Runt-CBFb FRET = inhibitors of RUNX1 Runt–CBFb binding, primary screen, biochemical, FRET, Cerulean-Runt, Venus-CBFb, uHTS | Runt-related transcription factor 1 (Homo sapiens) + Core-binding factor subunit beta … | Cerulean-Runt/Venus-CBFb FRET ratio 530/480, 1 h | inhibition, % at 20 µM | 220,000 compounds, 0.46% hits | AID 1496, 2009;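 active = inhibition over about 50% at 20 µM in the single-dose screen, limit read from the data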
Target sequence (Q01196 whole entry, looked up): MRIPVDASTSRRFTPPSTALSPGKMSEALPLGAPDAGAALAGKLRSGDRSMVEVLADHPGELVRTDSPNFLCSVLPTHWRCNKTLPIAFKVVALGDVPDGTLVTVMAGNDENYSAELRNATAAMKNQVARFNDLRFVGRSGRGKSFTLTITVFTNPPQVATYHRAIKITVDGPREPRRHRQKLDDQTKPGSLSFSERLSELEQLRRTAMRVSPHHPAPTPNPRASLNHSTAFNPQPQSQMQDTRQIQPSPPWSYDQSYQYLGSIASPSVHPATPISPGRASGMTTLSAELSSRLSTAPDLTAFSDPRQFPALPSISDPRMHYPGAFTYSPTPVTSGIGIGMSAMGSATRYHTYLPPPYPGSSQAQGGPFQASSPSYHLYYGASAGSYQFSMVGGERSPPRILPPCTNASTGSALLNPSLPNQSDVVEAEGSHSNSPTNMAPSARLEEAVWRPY
Target sequence (Q13951 whole entry, looked up): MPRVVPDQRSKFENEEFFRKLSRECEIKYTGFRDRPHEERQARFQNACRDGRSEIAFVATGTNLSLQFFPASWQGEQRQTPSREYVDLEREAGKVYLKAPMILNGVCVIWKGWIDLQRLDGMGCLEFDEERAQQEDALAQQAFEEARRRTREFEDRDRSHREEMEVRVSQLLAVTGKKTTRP
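Doses: 20 µM compound in 1% DMSO | Material: Cerulean-labeled Runt domain protein | Amount: Each fluorescent fusion protein 100 nM | Schedule: Two 1 h room-temperature incubations shielded from light | Measured by: FRET fluorescence | Evaluation: Loss of energy transfer signal | Controls: Unlabeled CBFb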
Runt-SMMHC FRET = inhibitors of RUNX1 Runt–CBFb-SMMHC binding, primary screen, biochemical, FRET, Cerulean-Runt, Venus-CBFb-SMMHC, uHTS. Runt-related transcription factor 1 (Homo sapiens) + Core-binding factor subunit beta …. Cerulean-Runt/Venus-CBFb-SMMHC FRET ratio 530/480, 1 h. inhibition, % at 20 µM. 220,000 compounds, 0.74% hits. AID 1434, 2008;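 active = mean inhibition across duplicate retests at 20 µM reaching about 50%, limit read from the data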;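 note: inhibitors lower the FRET ratio by blocking Runt binding to CBFb-SMMHC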
RanGTP-Imp inh = inhibitors of RanGTP-importin-beta interaction, primary screen, biochemical, FRET, CFP-Ran, YFP-importin-beta, homogeneous. inhibition, % (no concentration beside the values). cell-free CFP-Ran/YFP-importin-beta FRET ratio. 300,000 compounds, 1.1% hits. Ran GTPase (GTP-bound) - importin-beta complex. AID 2216, 2009;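 active = more than half of the replicate wells show a fall in the fluorescence ratio signal beyond about 16%, limit read from the data, passing the limit was not always enough; inconclusive = exactly half of the replicate wells pass the set limit; inactive = fewer than half of replicates pass the limit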
VIM-2 inhibitor = VIM-2 metallo-beta-lactamase inhibitors, primary screen, biochemical, epi-absorbance readout, Pseudomonas aeruginosa enzyme; purified VIM-2, nitrocefin hydrolysis, epi-absorbance fluorescence; inhibition, % at 5.6 µM; 290,000 compounds, 0.89% hits; AID 1527, 2009;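 active = inhibition above the mean of all tested compounds plus 3 SD, cutoff set per screening run, cut at about 7.5% in these data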;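 note: red hydrolysis product quenches plate fluorescence so inhibitors raise well fluorescence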
RUNX1 CBFb TR = inhibitors of RUNX1 Runt–CBFb binding, biochemical, TR-FRET; shares compounds with Runt-CBFb FRET; TR-FRET RUNX1 Runt domain-CBFb binding; inhibition, % at 20 µM; 480 compounds, 20% hits; in the data active = inhibition above about 40%
Of the large screens only hits and unclear results are named; the others gave an inactive call (follow-up assays come after a bar, where shown). Sampled rows, rich in hits. Any-hit rate of the full collection: about 2.6%.

Cc1ccc2ccccc2[n+]1CCCS(=O)(=O)[O-]	none
COc1ccc(CC(=O)N(Cc2ccccc2)c2ccc(C)cc2)cc1OC	none (no result: Runt-CBFb FRET, Runt-SMMHC FRET)
CC1=C(C)Cc2c(OC(=O)c3ccccc3)ccc(OC(=O)c3ccccc3)c2C1	none
CN(C)c1nc(N)nc(Cn2ccnc2)n1	VIM-2 inhibitor 8.8
O=C(Nc1ccccc1Cl)c1cc[n+]([O-])cc1	none (no result: Runt-CBFb FRET, Runt-SMMHC FRET)
Cc1ccc(-n2sc3ccccc3c2=O)cc1	Runt-SMMHC FRET 52
CCOC(=O)/C(C#N)=C/c1c(N2CCN(CC)CC2)nc2c(C)cccn2c1=O	RanGTP-Imp inh 99 (no result: Runt-CBFb FRET, Runt-SMMHC FRET)
COc1ccc(/C=N/NC(=O)C(N)=O)c(OC)c1OC	IMP-1 inh 8.4
C=CCSc1nnc(-c2cc3c(C(F)(F)F)nn(C)c3s2)n1C	none
CN1c2ccccc2C(O)=C(C(=O)Nc2ccccc2)S1(=O)=O	none
O=C(COC(=O)CCN1C(=O)/C(=C\C=C\c2ccccc2)SC1=S)Nc1ccc(Br)cc1	IMP-1 inh 5.5
Cc1nc2c(c(=O)c3ccccc3n2C)c(=O)n1-c1ccc(F)cc1	VIM-2 inhibitor 8.0
Cc1ncc(CO)c(/C=N/NC(=O)c2cc3c(s2)CCCC3)c1O	Runt-SMMHC FRET 91.9, RanGTP-Imp inh 49.8
CCCC[n+]1c2ccccc2cc2ccccc21	RanGTP-Imp inh 150 (no result: Runt-CBFb FRET, Runt-SMMHC FRET)
Cc1ccc2nc(NCC(N)=O)nc(-c3ccccc3)c2c1	RanGTP-Imp inh 20
CCCCCCc1cc2cc(C(=O)Nc3ccccc3)c(=O)oc2cc1O	Runt-CBFb FRET 113, Runt-SMMHC FRET 58, RanGTP-Imp inh 117
CC(CC(=O)NNC(=O)c1ccncc1)c1ccccc1 (stereo not given)	none (no result: IMP-1 inh, Runt-CBFb FRET, Runt-SMMHC FRET, VIM-2 inhibitor)
Cc1c(NC(=S)N/N=C/c2cccc(O)c2)c(=O)n(-c2ccccc2)n1C	VIM-2 inhibitor 10
Cc1ncc(CO)c(/C=N/NC(=O)c2ccc(O)cc2)c1O	Runt-SMMHC FRET 62.8, RanGTP-Imp inh 44.4
COc1cccc(CC2(CO)CCN(S(=O)(=O)N(C)C)CC2)c1	RanGTP-Imp inh 18
COc1ccc(CC(=O)N/N=C(/C)CC(=O)N(C)c2ccccc2)cc1	none (no result: Runt-CBFb FRET, Runt-SMMHC FRET)
Cc1ccc(S(=O)(=O)Nc2c(C)cc(C)nc2Cl)cc1	none (no result: Runt-CBFb FRET, Runt-SMMHC FRET)
Cc1oc(-c2cccc(Cl)c2)nc1CN1CCC(C(=O)NCCCN2CC(C)CC(C)C2)CC1 (stereo not given)	none (no result: Runt-CBFb FRET, Runt-SMMHC FRET)
O=C(NCCNCCO)c1c(O)c2cccc3c2n(c1=O)CCC3	VIM-2 inhibitor 10.0
COc1ccc(N/C=C/c2nc(SC)nnc2C)cc1	VIM-2 inhibitor 7.8
Cc1cc(OCC(=O)N2CCN(c3ccccn3)CC2)cc(C)c1Br	RanGTP-Imp inh inconclusive (no result: Runt-CBFb FRET, Runt-SMMHC FRET)
CC(C)COC(=O)c1cc(-c2ccc(/C=N/n3cnnc3)o2)ccc1Cl	none
C#Cc1cccc(NC(=O)c2ccc3c(c2)C(=O)N(Cc2cccnc2)C3=O)c1	none (no result: Runt-CBFb FRET, Runt-SMMHC FRET)
COCCN(CCOC)Cc1cc(=O)oc2cc3c(cc12)CCC3	none
COCCN(CCOC)Cc1c(O)ccc2c3c(c(=O)oc12)CCC3	Runt-SMMHC FRET 93
CCN1CCc2nc(NC(=O)c3ccccc3)sc2C1	Runt-SMMHC FRET 109, RanGTP-Imp inh 53
O=C(O)Cn1c2ccccc2c2n[nH]c(=S)nc21	none (no result: Runt-CBFb FRET, Runt-SMMHC FRET)
CCCOc1ccc(C(=O)Nc2ccc(N3CCN(C(=O)c4ccco4)CC3)cc2)cc1	none (no result: Runt-CBFb FRET, Runt-SMMHC FRET)
CN1CCc2c(sc3c2C(=O)NC(c2cccc(OC(=O)c4cccs4)c2)N3)C1 (stereo not given)	Runt-CBFb FRET 51, Runt-SMMHC FRET 106, RanGTP-Imp inh 140 | RUNX1 CBFb TR inactive
Cc1nc2ccn(Cc3ccccc3)c(=O)c2cc1C(=O)N1CCN(c2ccc(F)cc2)CC1	RanGTP-Imp inh 69 (no result: Runt-CBFb FRET, Runt-SMMHC FRET)
COc1ccc(OC)c(NC(=O)C2CCCN(S(C)(=O)=O)C2)c1 (stereo not given)	none (no result: Runt-CBFb FRET, Runt-SMMHC FRET)
CCCCCCc1cc2cc(C(=O)NCc3ccccc3)c(=N)oc2cc1O	RanGTP-Imp inh 146
O=C(COc1ccc(S(=O)(=O)N2CCOCC2)cc1Cl)NCc1ccco1	IMP-1 inh 5.4 (no result: Runt-CBFb FRET, Runt-SMMHC FRET)
CCOC(=O)N1CCN(S(=O)(=O)N2CCCC(C(=O)NCCc3ccc(OCC)c(OCC)c3)C2)CC1 (stereo not given)	none (no result: Runt-CBFb FRET, Runt-SMMHC FRET)
Cc1cc(C)c2nc(NCCCNC(=S)NCCCN(C)C)c(C#N)cc2c1	Runt-CBFb FRET 81, Runt-SMMHC FRET 89
Cc1ccc(-c2c(C)nn3c(N4CCOCC4)cc(C)nc23)cc1	none (no result: Runt-CBFb FRET, Runt-SMMHC FRET)
CCCCN(CC)Cc1c(O)ccc2c3c(c(=O)oc12)CCC3	Runt-SMMHC FRET 73
Clc1ccc2nc3c4ccccc4cnn3c2c1	none
COCC(=O)Nc1cc(C)cn(Cc2ccccc2Cl)c1=O	none (no result: Runt-CBFb FRET, Runt-SMMHC FRET)
O=C1C=CC(=O)N1N(c1ccccc1)c1ccccc1	Runt-CBFb FRET 72 (no result: Runt-SMMHC FRET) | RUNX1 CBFb TR inactive
CC(CNS(=O)(=O)c1ccc2c(c1)NC(=O)CCS2)c1ccccc1 (stereo not given)	none (no result: Runt-CBFb FRET, Runt-SMMHC FRET)
CCCCc1cc(=O)oc2c(CN(CC)CC)c(O)c(Cl)cc12	Runt-CBFb FRET 75, Runt-SMMHC FRET 150, RanGTP-Imp inh inconclusive | RUNX1 CBFb TR inactive
COCCNC(=O)C(C#N)c1nc2ccccc2nc1N1CCCCCC1 (stereo not given)	Runt-SMMHC FRET 51, RanGTP-Imp inh 72
